# SIAE inh: human SIAE inhibitors, primary screen, biochemical, fluorescence polarization, FP-Rh probe, 1536-well HTS. Sialate O-acetylesterase (Homo sapiens), Q9HAT2. SIAE FP-Rh probe binding. inhibition, % at 9.66 µM. actives 0.69% (n = 370,000). AID 1053197, 2014;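 active means inhibition above a cutoff: mean of compounds within the control limits plus 3 SD of those, cut at about 17% in these data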;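 further: 0% = plate median of compound wells and 100% = probe without SIAE protein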
# Target sequence (Q9HAT2 whole entry, looked up): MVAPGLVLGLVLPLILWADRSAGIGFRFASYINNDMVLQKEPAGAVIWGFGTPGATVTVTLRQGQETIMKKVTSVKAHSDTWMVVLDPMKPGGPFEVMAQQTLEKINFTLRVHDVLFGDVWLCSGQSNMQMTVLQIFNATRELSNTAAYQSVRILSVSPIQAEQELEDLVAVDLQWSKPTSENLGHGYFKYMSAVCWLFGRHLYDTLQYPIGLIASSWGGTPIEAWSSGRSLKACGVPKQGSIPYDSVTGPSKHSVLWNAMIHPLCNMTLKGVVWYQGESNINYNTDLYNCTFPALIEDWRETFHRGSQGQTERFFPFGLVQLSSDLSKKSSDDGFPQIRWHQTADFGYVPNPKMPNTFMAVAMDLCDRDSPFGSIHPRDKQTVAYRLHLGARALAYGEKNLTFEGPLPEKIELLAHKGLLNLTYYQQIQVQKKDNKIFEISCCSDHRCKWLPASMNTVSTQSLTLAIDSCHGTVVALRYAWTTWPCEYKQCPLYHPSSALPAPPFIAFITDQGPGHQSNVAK
# HTRA1 inh: HTRA1 serine protease inhibitors, primary screen, biochemical, fluorescence polarization, HTS; AID 504803, 2011; Q92743; recombinant HTRA1, FP-rhodamine activity-based probe; actives 0.5% (n = 340,000); inhibition, % at 5.96 µM; in the data active means inhibition above about 36%;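 further: 0% = enzyme with DMSO and 100% = wells lacking enzyme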
# ABHD4 inh: ABHD4 inhibitors, primary screen, biochemical, fluorescence polarization, mouse | purified mABHD4, FP-Rh probe fluorescence polarization | (Lyso)-N-acylphosphatidylethanolamine lipase (Mus musculus), Q8VD66 | inhibition, % at 8.92 µM | actives 0.54% (n = 370,000);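 active means inhibition exceeding the mean over every tested compound plus 3 SD, cut at about 30% in these data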;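 further: 0% = plate median of compound wells and 100% = S159A mutant with DMSO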
#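 Test system: mouse ABHD4 enzyme, wild type. Reagent: FP-Rh fluorescent activity-based probe, added after compound pre-incubation. Timing: pre-incubation 45 min, probe exposure 60 min, at 25 °C. Technique: FP readout, ex 525 nm / em 598 nm. Benchmarks: high control S159A mutant with DMSO, low control median of compound wells.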
# pPAFAH inh: pPAFAH enzyme inhibitors, primary screen, biochemical, fluorescence polarization, human; Platelet-activating factor acetylhydrolase (Homo sapiens), Q13093; recombinant pPAFAH, FP-rhodamine probe fluorescence polarization; inhibition, % at 3.39 µM; actives 1.5% (n = 330,000); AID 463082, 2010;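 active means inhibition above the mean inhibition across the screen plus 3 SD, cut at about 25% in these data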;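 further: inhibitors block binding of the rhodamine activity-based probe so polarization drops; 0% = enzyme with DMSO and 100% = wells lacking pPAFAH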
# TCR CD3 inh: inhibitors of human TCR-CD3 interaction, primary screen, biochemical, fluorescence, TAMRA-labeled TCR probe; T-cell receptor (TCR); inhibition, % at 9.4 µM; actives 0.37% (n = 360,000);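 further: recombinant mutant TCR 2C K166C tagged with TAMRA read by polarization; 0% = receptor in buffer alone and 100% = receptor with positive control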
# HTRA1 inh conf: HTRA1 protease inhibitors, retest, confirmation, biochemical, fluorescence polarization | shares compounds with HTRA1 inh | recombinant HTRA1, FP-rhodamine activity-based probe | inhibition, % at 5.96 µM | actives 66% (n = 1,600);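 active means mean inhibition over three repeats above a set limit taken from the earlier primary screen, cut at about 37% in these data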;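 further: 0% = HTRA1 with DMSO and 100% = wells lacking HTRA1; inhibitors block probe binding so polarization drops and inhibition rises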
# BSA TAMRA ctr: compounds interfering with TAMRA-BSA probe, counter-screen for TCR-CD3 interaction inhibitor project, biochemical, fluorescence, TAMRA-labeled BSA. shares compounds with TCR CD3 inh. TAMRA-labeled BSA probe fluorescence counterscreen. inhibition, % at 9.4 µM. actives 10% (n = 1,200). AID 652035, 2013; in the data active means inhibition above about 23%;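 further: 0% = buffer low control and 100% = reference high control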
# TCR-CD3 inh conf: TCR-CD3 interaction inhibitors, retest, confirmation, biochemical, fluorescence, TAMRA-labeled TCR probe; shares compounds with TCR CD3 inh; TAMRA-labeled TCR probe fluorescence binding assay; inhibition, % at 9.4 µM; actives 48% (n = 1,200); AID 652036, 2013
# An asterisk follows results filed as active; . = no result shown. Only some compounds are listed: those with a hit (about 2.3% of all), similar ones and a draw of the others. Unless noted, no stated cut-off is given here; in the data, active means inhibition above about 19%; inactive means the rest.
SMILES,SIAE inh,HTRA1 inh,ABHD4 inh,pPAFAH inh,TCR CD3 inh,HTRA1 inh conf,others
COc1ccc(-c2nn(-c3ccccc3)cc2/C=N/NC(=O)c2cccc(S(=O)(=O)Nc3ccccc3OC)c2)cc1,-99,-26,-3,-22,41*,.,BSA TAMRA ctr=32*;TCR-CD3 inh conf=46*
O=C(CSc1nc2ccccc2nc1N1CCOCC1)N1CCN(S(=O)(=O)c2cccc([N+](=O)[O-])c2)CC1,-4,.,4,.,.,.,
O=C(N/N=C/c1c(O)ccc2ccccc12)c1ccc[n+](CCO)c1,7,52*,11,5,26*,50*,BSA TAMRA ctr=-10;TCR-CD3 inh conf=17
COC(=O)Nc1nnc(-c2ccco2)s1,7,.,5,5,2,.,
Nc1ncnc2c1ncn2[C@@H]1O[C@H](C(=O)NS(=O)(=O)c2ccccc2[N+](=O)[O-])[C@@H](O)[C@H]1O,2,.,-10,.,-6,.,

# Screens deposited in PubChem BioAssay by The Scripps Research Institute Molecular Screening Center.
